In general, IC50 refers to the midpoint of a concentration-inhibition curve.

Test [1] addresses recombinant human GST-GAPDHS (Homo sapiens, UniProt O14556). Put plainly: GAPDHS dose response / IC50 determination. The test is classed as biochemical. An outline of the steps: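 IC50 against GST-GAPDHS used the single-point assay conditions with two-fold serial dilutions in DMSO, giving 10 final concentrations from 80 µM to […]. Percent inhibition at each concentration was fitted to a four-parameter variable-slope equation for IC50 and Hill slope. Some runs included 0.01% Tween-20 (final). Ligand efficiency and binding efficiency index were calculated from IC50.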

Another test relates to GAPDH isozymes. The following applies: ref PMID: 12788228, PMID: 2353814; cited from earlier work.
The test system of another test is purified his-GAPDHS. The following applies: baculovirus/insect cell expressed his-GAPDHS ref 22; cited from earlier work.

Chain of recombinant human GST-GAPDHS (O14556 69-408): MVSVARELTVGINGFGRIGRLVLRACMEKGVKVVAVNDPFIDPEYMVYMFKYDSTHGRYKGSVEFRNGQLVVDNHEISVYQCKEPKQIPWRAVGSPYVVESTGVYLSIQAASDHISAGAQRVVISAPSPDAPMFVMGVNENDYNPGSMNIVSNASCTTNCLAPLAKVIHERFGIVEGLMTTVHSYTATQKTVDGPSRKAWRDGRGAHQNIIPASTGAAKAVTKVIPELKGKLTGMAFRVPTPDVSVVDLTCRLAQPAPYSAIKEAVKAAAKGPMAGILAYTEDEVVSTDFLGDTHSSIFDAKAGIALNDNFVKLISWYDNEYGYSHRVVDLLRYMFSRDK

For the compound `CC1=CC(=O)c2ccccc2C1=O` [Menadione], the IC50 was determined as 47 µM in test [1] (IC50, follow up, absence of Tween-20, dry powder, no detergent) and 53 µM in test [1] (IC50 in the presence of 0.01% Tween-20, dry powder, 0.01% Tween-20). In the test on GAPDH isozymes, the “inhibitor of GAPDH isozymes in vivo” value is “non-selective inhibitor”. The “active in Prestwick screen against his-GAPDHS” value in the test with purified his-GAPDHS is given as “identified as actives”.

(Values after paper PMC3134944 (Current Chemical Genomics, 2011).)
